Screens from PubChem BioAssay.
Only some compounds are listed: those with a hit (about 2.3% of all), similar ones and a draw of the others.
TAAR1 antagonist – human TAAR1 antagonism; inhibition, % at 3 µM; 360,000 compounds, 1.5% hits; Q96RJ0; CHO RD-HGA16 TAAR1, Fluo-8 calcium fluorescence, antagonist;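 active means inhibition above a per-plate cutoff, the mean inhibition of test compounds on that plate plus 3 SD, cut at about 49% in these data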;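 further: 0% = DMSO plus EC80 beta-PEA response and 100% = DMSO alone without agonist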
Target sequence (Q96RJ0 whole entry, looked up): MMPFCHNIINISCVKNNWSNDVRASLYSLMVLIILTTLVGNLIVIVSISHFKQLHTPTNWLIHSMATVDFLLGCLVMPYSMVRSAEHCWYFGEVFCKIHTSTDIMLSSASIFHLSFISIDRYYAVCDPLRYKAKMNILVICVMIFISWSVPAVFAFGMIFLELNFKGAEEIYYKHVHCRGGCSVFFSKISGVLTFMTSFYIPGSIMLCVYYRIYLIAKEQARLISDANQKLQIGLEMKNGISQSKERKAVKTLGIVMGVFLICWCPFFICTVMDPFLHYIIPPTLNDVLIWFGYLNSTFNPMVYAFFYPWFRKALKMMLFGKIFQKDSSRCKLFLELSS
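Material: CHO RD-HGA16 cells bearing hTAAR1; compound dosing: one-point dosing, 3 µM nominal final; schedule: dye loading 75 min at 37 °C, then 30 min room temperature; measured by: calcium fluorescence with Fluo-8; control set: vehicle and agonist controls; replication: n of 1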
OXTR potentiator – human OXTR potentiation; P30559; CHO-OTR cells, Fluo-8 calcium fluorescence, potentiator mode; 0% = oxytocin EC15, 100% = EC100; activation, % at 3 µM; 320,000 compounds, 0.061% hits;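 active means activation above that plate's cutoff, the mean activation of tested compounds plus 3 SD, cut at about 6.6% in these data, passing the limit was not always enough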;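 further: 100% uses oxytocin at 75 nM as the full agonist control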
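Material: CHO-OTR cells, human receptor; compound dosing: single dose, 3.0 µM nominal final compound concentration; schedule: 6 min compound pre-incubation at room temperature, 100 s kinetic read; measured by: kinetic Fluo-8 calcium fluorescence; read-out basis: % activation vs EC15 and EC100 oxytocin; controls: EC15 oxytocin alone as 0%, 75 nM oxytocin as 100%; replicates: singlicate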
TAAR1 ag – human TAAR1 agonism; Q96RJ0; CHO RD-HGA16 TAAR1, Fluo-8 calcium fluorescence; vehicle wells 0%, saturating PEA agonist 100%; 360,000 compounds, 0.99% hits; activation, % at 3 µM;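 active means activation above the mean activation of all test compounds in the run plus 3 SD, cut at about 38% in these data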
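Test system: RD-HGA16 (CHO) cells co-expressing Gα16 and hTAAR1; dosing: one-point dosing at 3 µM (nominal); timing: 17-24 h seeding, 75 min 37 °C dye, 30 min RT; signal: kinetic Fluo-8 calcium fluorescence; read-out basis: % activation relative to PEA EC100 response; controls: DMSO and PEA EC100; replicates: n 1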
V1R ag counter – V1a receptor agonism, counter-screen for OXTR agonists | P37288 | CHO-V1R cells, Fluo-8 calcium fluorescence, agonist mode; 0% DMSO, 100% 3 nM vasopressin | activation, % at 3 µM | 320,000 compounds, 0.25% hits | AID 2797;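 active means activation above the mean activation of all tested compounds plus 3 SD, per screening run, cut at about 20% in these data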;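 further: signal is peak over basal fluorescence ratio across a 100 second FLIPR read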
OXTR agonist – agonists of human oxytocin receptor; P30559; CHO-OTR cells, Fluo-8 calcium fluorescence; normalized: DMSO 0%, oxytocin 100%; activation, % at 3 µM; 320,000 compounds, 0.32% hits; AID 2435;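 active means activation above the mean of all tested compounds plus 3 SD, cutoff set per screening run, cut at about 20% in these data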;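 further: peak over basal fluorescence ratio from a 100 s FLIPR kinetic read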
* hit, by the source's call; nt = not tested or not shown.

SMILES	TAAR1 antagonist	OXTR potentiator	TAAR1 ag	V1R ag counter	OXTR agonist
c1ccc2c(c1)OCC(c1csc3ncnc(N4CCCC4)c13)O2 (stereo not drawn)	44	-11	17	0	-2
CC(C)(C)C(=O)c1sc2nc(-c3cccs3)cc(C(F)(F)F)c2c1N	27	-5	11	4	3
O=C(NCc1cccs1)c1cc(-c2ccc(O)cc2)on1	1	-14	41*	10	11
Nc1ncnc(Nc2ccccn2)c1[N+](=O)[O-]	-14	-14	6	-1	0
COc1cc(N2CCCC2)c(OC)cc1/C=C1/NC(=S)NC1=O	51*	-9	45*	36*	48*
COc1cc(C(=O)OCC(=O)N2c3ccccc3NC(=O)C2(C)C)ccc1OCC(C)C	67*	-14	14	-1	-1
S=c1sc2c(Cl)ncnc2n1-c1ccccc1	54*	nt	0	nt	nt
CCC(C)(C)c1ccc(OCCCC[n+]2ccc(C)cc2)c(C(C)(C)CC)c1	0	-13	33	8	2
CSC1=C(C#N)C(c2ccccc2Cl)C(C(=O)c2cccs2)C(O)(C(F)(F)F)N1 (stereo not drawn)	51*	-5	8	2	0
Fc1cccc(Cc2c(-c3ccc(Cl)cc3)nc3ccc(Br)cn23)c1	8	nt	-1	nt	nt
CC(C)NC(=O)NC(=O)COC(=O)c1c2c(nc3ccccc13)CCC2	52*	-12	10	5	1
CCC(C(=O)OCC(=O)N1CCN(S(=O)(=O)c2ccc(C)cc2C)CC1)c1ccccc1 (stereo not drawn)	12	-10	1	2	0
COc1ccccc1CNc1nc(NCc2ccccc2OC)c2sccc2n1	19	nt	5	nt	nt
CC(=NO)c1ccc2c(c1)Cc1cc([N+](=O)[O-])ccc1-2	-11	nt	1	nt	nt
O=C1NC(=O)C2(CCOc3ccc(F)cc32)N1 (stereo not drawn)	0	nt	0	nt	nt
C=CCC[C@H](Cc1ccc(F)cc1)C(=O)OC[C@@H](NC(=O)[C@@H](CC=C)CC(=O)N[C@@H](CO)Cc1ccccc1)C(C)(C)C	51*	-9	13	6	1
Cc1cc(/C=N/NC(N)=S)c(O)c(/C=N/NC(N)=S)c1	9	-1	50*	20	12
COc1cc2c(cc1OC)-c1nnnn1C(C)(C)C2	13	-4	4	0	1
CCOC(=O)c1ccccc1OCc1cc(/C=N/NC(=O)c2cccnc2)ccc1OC	81*	-5	17	1	-3
Cc1ccc(/C=N/c2sc3c(c2C(N)=O)CCCC3)o1	10	-9	2	0	0
O=C(Nn1c(O)c(C=C2N=c3ccccc3=N2)sc1=S)c1ccc(Cl)cc1	13	-7	12	0	0
CS(=O)(=O)c1ccc(Nc2nc(C(N)c3ccccc3Cl)cs2)cc1 (stereo not drawn)	-17	nt	5	nt	nt
CCN(CC)C(=S)NC(=O)c1cc(OC)c(OC)c(OC)c1	-3	-5	11	-1	0
N#C/C(=C\c1ccc(N2CCOCC2)o1)c1ccccc1	23	1	21	1	2
CCOC(=O)C1CCN(C(=O)CCn2c(=O)oc3ccccc32)CC1	-6	nt	1	nt	nt
SMILES	TAAR1 antagonist	OXTR potentiator	TAAR1 ag	V1R ag counter	OXTR agonist
CCCNC(=O)c1cc2c(c(-c3cccc(-c4ccc(F)cc4)c3)n1)[C@@H](CCO)N(S(=O)C(C)(C)C)C2 (stereo partly drawn)	49*	nt	12	nt	nt
C=CCn1c(C)csc1=Nc1ccccc1C	6	-4	9	-2	-3
Cc1ccc(C2C(C#N)=C(N)SC(N)=C2C#N)c(C)c1	nt	-24	nt	21*	20*
Cc1cc(/C=C2/C(=O)N(C)C(=S)N2C)ccc1N1CCCC1	48	-21	26	29*	23*
CCCc1ccc(C(C)NC(=S)NCc2ccc(F)cc2)cc1 (stereo not drawn)	70*	-17	58*	21*	21*
COc1ccccc1CCNC(=O)C(=O)NCC1OCCN1S(=O)(=O)c1ccc(OC)c(OC)c1 (stereo not drawn)	-17	-4	40*	3	1
